From ChEMBL document CHEMBL4425133, “Discovery and Pharmacokinetic and Pharmacological Properties of the Potent and Selective MET Kinase Inhibitor 1-{6-[6-(4-Fluorophenyl)-[1,2,4]triazolo[4,3-b]pyridazin-3-ylsulfanyl]benzothiazol-2-yl}-3-(2-morpholin-4-ylethyl)urea (SAR125844)” (J Med Chem, 2016)
Values after ≈ are worked out from the molar mass of the structure shown.

Experiments:
[1] = target: T1, Hepatocyte growth factor receptor (Homo sapiens, UniProt P08581); test: Inhibition of wild type phosphorylated MET (unknown origin) pre-incubated for 30 mins before biotinylated poly(glutamate-alanine-tyrosine) peptide addition and measured after 5 mins by HTRF assay
T1 sequence (P08581 whole entry): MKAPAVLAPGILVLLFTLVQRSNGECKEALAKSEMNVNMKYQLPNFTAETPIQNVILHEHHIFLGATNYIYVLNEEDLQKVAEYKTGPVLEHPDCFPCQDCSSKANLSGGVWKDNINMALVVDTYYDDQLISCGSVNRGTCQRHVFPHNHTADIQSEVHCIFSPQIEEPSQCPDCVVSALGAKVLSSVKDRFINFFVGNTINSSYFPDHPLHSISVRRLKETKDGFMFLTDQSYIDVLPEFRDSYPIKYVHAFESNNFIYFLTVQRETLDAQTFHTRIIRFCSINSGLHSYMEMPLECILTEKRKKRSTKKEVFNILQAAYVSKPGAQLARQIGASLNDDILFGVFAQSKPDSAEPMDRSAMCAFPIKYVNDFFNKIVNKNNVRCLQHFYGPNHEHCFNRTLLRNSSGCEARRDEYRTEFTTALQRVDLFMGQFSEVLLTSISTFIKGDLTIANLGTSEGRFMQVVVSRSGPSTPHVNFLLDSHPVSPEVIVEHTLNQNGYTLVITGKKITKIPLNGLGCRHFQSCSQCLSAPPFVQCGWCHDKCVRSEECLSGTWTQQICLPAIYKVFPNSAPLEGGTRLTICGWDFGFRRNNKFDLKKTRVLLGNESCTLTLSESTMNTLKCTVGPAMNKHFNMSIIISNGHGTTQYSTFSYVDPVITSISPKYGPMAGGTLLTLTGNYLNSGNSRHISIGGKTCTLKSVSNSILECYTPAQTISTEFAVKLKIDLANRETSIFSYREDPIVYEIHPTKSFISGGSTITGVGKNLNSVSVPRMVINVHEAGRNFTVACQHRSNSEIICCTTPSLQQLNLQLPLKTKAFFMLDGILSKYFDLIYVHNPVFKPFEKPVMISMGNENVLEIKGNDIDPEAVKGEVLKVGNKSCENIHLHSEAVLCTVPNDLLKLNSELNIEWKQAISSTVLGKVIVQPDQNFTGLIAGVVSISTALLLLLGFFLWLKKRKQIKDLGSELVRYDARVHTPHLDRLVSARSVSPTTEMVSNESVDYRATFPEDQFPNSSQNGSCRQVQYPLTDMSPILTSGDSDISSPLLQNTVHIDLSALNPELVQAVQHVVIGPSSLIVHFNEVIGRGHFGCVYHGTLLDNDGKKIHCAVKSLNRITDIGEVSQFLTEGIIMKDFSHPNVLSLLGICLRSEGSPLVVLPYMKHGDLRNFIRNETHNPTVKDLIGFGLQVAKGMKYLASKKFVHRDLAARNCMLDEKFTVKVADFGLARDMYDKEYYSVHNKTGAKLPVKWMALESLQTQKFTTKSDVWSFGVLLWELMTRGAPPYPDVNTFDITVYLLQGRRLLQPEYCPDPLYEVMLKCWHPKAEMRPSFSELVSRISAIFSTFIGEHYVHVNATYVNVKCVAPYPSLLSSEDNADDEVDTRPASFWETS

[2] = target: Cyclin-dependent kinase 9 (Homo sapiens, UniProt P50750); test: Inhibition of CDK9 (unknown origin)
Chain of Cyclin-dependent kinase 9 (P50750 whole entry): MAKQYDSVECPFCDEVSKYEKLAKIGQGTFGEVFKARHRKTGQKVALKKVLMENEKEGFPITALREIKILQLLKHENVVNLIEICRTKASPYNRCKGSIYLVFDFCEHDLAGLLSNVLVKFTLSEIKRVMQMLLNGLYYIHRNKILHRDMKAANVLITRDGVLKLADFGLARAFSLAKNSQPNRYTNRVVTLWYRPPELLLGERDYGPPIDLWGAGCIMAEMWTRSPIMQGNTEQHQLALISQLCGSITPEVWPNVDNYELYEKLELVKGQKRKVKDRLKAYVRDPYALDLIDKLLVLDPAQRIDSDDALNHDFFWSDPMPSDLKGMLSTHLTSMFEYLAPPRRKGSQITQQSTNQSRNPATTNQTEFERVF

Tubulin = test: Binding affinity to tubulin (unknown origin); format: protein-complex assay, Homo sapiens
[3] = target: Hepatocyte growth factor receptor (Homo sapiens, UniProt P08581, Y1230H); test: Inhibition of phosphorylated MET Y1230H mutant (unknown origin) pre-incubated for 30 mins before biotinylated poly(glutamate-alanine-tyrosine) peptide addition and measured after 5 mins by HTRF assay
Chain of Hepatocyte growth factor receptor (Homo sapiens, UniProt P08581, Y1230H) (P08581 25-1390 Y1230H limits assumed): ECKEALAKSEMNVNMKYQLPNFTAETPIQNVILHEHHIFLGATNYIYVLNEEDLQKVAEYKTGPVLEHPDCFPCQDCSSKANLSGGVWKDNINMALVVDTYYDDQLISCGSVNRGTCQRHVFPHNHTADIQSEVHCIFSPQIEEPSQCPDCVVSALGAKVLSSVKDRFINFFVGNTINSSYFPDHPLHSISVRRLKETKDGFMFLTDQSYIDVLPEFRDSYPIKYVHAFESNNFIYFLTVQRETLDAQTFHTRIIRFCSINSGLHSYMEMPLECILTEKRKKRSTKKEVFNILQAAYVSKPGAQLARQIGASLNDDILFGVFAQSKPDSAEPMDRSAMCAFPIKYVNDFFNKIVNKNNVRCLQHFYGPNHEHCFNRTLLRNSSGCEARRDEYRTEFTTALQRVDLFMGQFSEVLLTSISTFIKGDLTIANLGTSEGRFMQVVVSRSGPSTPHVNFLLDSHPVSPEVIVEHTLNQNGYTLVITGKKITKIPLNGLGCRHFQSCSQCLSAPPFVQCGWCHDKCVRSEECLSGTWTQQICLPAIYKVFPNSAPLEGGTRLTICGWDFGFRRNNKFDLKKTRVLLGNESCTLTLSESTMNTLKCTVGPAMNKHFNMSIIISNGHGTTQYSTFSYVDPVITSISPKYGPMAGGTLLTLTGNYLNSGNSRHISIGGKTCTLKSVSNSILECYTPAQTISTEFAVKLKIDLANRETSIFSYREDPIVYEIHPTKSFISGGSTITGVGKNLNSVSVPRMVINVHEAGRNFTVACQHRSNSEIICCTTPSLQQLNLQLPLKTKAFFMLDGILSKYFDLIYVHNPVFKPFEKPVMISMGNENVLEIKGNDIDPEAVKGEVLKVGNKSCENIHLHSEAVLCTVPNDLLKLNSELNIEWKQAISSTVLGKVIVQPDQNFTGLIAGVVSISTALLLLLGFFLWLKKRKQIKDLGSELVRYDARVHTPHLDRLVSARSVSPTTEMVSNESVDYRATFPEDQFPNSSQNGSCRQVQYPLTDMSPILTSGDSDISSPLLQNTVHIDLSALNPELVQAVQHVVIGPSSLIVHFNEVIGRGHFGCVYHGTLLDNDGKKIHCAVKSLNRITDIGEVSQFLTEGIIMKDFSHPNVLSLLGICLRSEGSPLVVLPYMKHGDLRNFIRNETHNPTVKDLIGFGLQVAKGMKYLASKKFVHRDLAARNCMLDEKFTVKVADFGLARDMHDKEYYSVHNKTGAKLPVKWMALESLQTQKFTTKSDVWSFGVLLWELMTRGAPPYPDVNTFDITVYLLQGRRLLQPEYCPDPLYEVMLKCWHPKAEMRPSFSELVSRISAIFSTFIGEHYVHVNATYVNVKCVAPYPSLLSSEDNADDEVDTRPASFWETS

[4] = Equilibrium solubility in phosphate buffer in absence of 10% Labrasol at pH 7.4; format: physicochemical
[5] = Equilibrium solubility in phosphate buffer in presence of 10% Labrasol at pH 7.4; format: physicochemical; conditions: phosphate buffer with 10% Labrasol
[6] = Drug metabolism in human hepatic microsomes at 5 uM incubated for 20 mins in presence of NADPH by liquid chromatography-tandem mass spectrometry; format: ADME, Microsome; conditions: liver microsomes, read-out: Drug metabolism
Cytochrome P450 3A4 [7] = target: T2, Cytochrome P450 3A4 (Homo sapiens, UniProt P08684); test: Inhibition of human recombinant CYP3A4 co-expressed with human P450 reductase and human b5 reductase assessed as reduction in 7-Hydroxyquinoline production using 7-benzyloxyquinoline as substrate and NADPH incubated for 15 mins by fluorimetry; format: ADME
T2 sequence (P08684 whole entry): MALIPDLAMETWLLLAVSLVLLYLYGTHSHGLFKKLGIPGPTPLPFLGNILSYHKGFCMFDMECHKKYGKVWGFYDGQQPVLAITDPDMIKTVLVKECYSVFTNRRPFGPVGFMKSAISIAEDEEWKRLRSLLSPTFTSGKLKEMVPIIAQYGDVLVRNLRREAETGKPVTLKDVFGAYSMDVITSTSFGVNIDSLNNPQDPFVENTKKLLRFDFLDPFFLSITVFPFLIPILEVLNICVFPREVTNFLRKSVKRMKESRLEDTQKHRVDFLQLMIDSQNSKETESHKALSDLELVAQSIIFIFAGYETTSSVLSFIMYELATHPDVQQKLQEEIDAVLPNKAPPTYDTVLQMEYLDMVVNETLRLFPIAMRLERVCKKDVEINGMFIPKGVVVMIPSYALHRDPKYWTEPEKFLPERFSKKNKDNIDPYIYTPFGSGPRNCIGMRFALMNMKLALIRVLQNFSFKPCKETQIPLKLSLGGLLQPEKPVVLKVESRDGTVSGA

Cytochrome P450 3A4 [8] = target: T2, Cytochrome P450 3A4; test: Mechanism based time dependent inhibition of human recombinant CYP3A4 co-expressed with human P450 reductase and human b5 reductase assessed as reduction in 7-Hydroxyquinoline production using 7-benzyloxyquinoline as substrate and NADPH measured every 3 mins for 15 mins by fluorimetry; format: ADME; conditions: recombinant enzyme, 0.25 h
[9] = Apparent permeability from apical to basolateral side in human Caco2/TC7 cells at 20 uM by liquid chromatography-tandem mass spectrometry; conditions: Caco-2
[10] = target: T1, Hepatocyte growth factor receptor; test: Inhibition of phosphorylated MET in human MKN45 cells assessed as reduction in pMET Y1230/1234/1235 level incubated for 1 hr by ELISA; format: cell-based
Summary of the method: (§1)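 MKN-45 is a MET-amplified human gastric tumour cell line.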

MKN-45 = test: Antiproliferative activity against human MKN45 cells assessed as reduction in [14C]-thymidine incorporation incubated for 96 hrs by beta counting method; format: functional, cell-based; conditions: MKN-45, 96 h; summary of the method: as §1
[11] = target: Hepatocyte growth factor receptor (Homo sapiens, UniProt P08581, L1195V); test: Inhibition of phosphorylated MET L1195V mutant (unknown origin) pre-incubated for 30 mins before biotinylated poly(glutamate-alanine-tyrosine) peptide addition and measured after 5 mins by HTRF assay
[12] = Lipophilicity, log D of the compound by HPLC method; format: physicochemical
[13] = target: Hepatocyte growth factor receptor (Homo sapiens, UniProt P08581, M1250T); test: Inhibition of phosphorylated MET M1250T mutant (unknown origin) pre-incubated for 30 mins before biotinylated poly(glutamate-alanine-tyrosine) peptide addition and measured after 5 mins by HTRF assay
Chain of Hepatocyte growth factor receptor (Homo sapiens, UniProt P08581, M1250T) (P08581 25-1390 M1250T limits assumed): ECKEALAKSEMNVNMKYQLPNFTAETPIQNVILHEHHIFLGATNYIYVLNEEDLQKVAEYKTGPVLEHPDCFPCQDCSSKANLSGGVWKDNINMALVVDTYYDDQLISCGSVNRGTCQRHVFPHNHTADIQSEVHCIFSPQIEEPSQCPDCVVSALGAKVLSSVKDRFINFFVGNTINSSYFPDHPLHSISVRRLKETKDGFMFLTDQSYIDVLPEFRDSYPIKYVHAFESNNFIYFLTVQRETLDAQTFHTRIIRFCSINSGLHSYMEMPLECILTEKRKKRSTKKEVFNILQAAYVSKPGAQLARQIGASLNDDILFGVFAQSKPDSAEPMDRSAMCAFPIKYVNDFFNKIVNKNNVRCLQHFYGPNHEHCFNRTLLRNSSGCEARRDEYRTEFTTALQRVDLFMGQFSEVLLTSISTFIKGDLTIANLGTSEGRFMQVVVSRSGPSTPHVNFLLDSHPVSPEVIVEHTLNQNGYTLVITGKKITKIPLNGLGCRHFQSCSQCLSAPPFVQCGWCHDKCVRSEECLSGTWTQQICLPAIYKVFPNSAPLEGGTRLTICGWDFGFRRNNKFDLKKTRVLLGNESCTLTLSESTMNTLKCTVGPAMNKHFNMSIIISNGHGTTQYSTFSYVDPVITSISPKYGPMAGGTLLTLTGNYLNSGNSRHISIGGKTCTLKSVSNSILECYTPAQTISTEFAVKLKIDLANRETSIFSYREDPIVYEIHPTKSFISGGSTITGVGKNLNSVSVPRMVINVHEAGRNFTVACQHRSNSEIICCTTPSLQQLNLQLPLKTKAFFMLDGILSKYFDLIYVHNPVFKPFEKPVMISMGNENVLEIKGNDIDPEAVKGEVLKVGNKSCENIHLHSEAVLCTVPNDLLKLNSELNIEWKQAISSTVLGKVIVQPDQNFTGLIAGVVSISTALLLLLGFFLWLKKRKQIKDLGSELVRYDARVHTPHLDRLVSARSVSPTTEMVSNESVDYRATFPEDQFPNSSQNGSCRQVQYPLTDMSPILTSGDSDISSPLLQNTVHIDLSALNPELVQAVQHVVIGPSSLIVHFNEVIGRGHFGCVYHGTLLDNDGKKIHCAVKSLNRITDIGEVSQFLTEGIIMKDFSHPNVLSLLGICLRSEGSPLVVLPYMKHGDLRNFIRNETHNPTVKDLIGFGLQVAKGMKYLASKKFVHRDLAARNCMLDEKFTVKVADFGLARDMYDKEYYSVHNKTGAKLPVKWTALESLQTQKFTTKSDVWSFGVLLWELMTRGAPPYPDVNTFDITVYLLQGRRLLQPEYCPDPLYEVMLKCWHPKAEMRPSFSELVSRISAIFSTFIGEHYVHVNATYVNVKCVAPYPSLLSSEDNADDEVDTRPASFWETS

[14] = Oral bioavailability in mouse; format: ADME, organism-based; conditions: in vivo
[15] = target: T1, Hepatocyte growth factor receptor; test: Binding affinity to MET (unknown origin) by isothermal titration calorimetry

Structure (SMILES) | IC50 [1] [nM] | IC50 [2] [nM] | IC50 (Tubulin) [nM] | IC50 [3] [nM] | solubility thermodynamic [4] [µM] | solubility thermodynamic [5] [µM] | metabolised at 20 min, 5 µM [6] [%] | IC50 (Cytochrome P450 3A4 [7]) [µM] | INH (Cytochrome P450 3A4 [8]) [%/min] | Papp A→B at 20 µM [9] [×10⁻⁶ cm/s] | IC50 [10] [nM] | IC50 (MKN-45) [nM] | IC50 [11] [nM] | logD [12] | IC50 [13] [nM] | bioavailability [14] [%] | Kd [15] [nM]
COC(=O)Nc1nc2cc(OS(=O)(=O)c3c(Cl)cccc3Cl)ccc2[nH]1 | 23 | 1200 | 2700 | – | – | – | – | – | – | – | – | – | – | – | – | – | –
CCOc1ccc2nnc(Sc3ccc4nc(NC(=O)NCCN5CCOCC5)sc4c3)n2n1 | 3 | – | – | 643 | 5 (≈ 2.5 µg/mL) | 460 | 51 | 4 | -13.1 | – | – | – | – | – | – | – | –
O=C(NCCN1CCOCC1)Nc1nc2ccc(Sc3nnc4ccc(NC5CCOCC5)nn34)cc2s1 | 1 | – | – | 217 | 89 (≈ 49.5 µg/mL) | – | 39 | > 40 | -14.2 | 0.2 | – | – | – | – | – | – | –
O=C(Nc1nc2ccc(Sc3nnc4ccc(-c5ccc(F)cc5)nn34)cc2s1)OCCN1CCOCC1 | 45 | – | – | > 10000 | 8 (≈ 4.41 µg/mL) | 245 | – | – | – | – | 25 | 95 | 6520 | 4.1 | – | – | –
O=C(CC1CC1)Nc1nc2ccc(Sc3nnc4ccc(-c5ccc(F)cc5)nn34)cc2s1 | 4 | – | – | > 10000 | < 2 | – | – | – | – | – | 13 | 22 | > 10000 | > 4.6 | 128 | – | –
O=C(NCCN1CCOCC1)Nc1nc2ccc(Sc3nnc4ccc(Oc5ccccc5)nn34)cc2s1 | 2 | – | – | 174 | < 2 | – | 32 | 7.9 | -12.8 | 0.8 | – | – | – | – | – | – | –
Fc1ccc(-c2ccc3nnc(Sc4ccc5nc(NCCN6CCOCC6)sc5c4)n3n2)cc1 | 20 | – | – | > 10000 | < 1 | 543 | – | – | – | – | 13 | 45 | 835 | 4.1 | 455 | – | –
O=C(NCCN1CCOCC1)Nc1nc2ccc(Sc3nnc4ccc(OC5CCCC5)nn34)cc2s1 | 6 | – | – | 216 | < 2 | – | 29 | 31 | -5.5 | 2.6 | – | – | – | – | – | 12 | –
CCN1CCC(CCNC(=O)Nc2nc3ccc(Sc4nnc5ccc(-c6cccs6)nn45)cc3s2)CC1 | 2 | – | – | 23 | < 2 | – | – | – | – | – | 29 | 2.7 | – | 3.9 | – | – | –
CCCCOc1ccc2nnc(Sc3ccc4nc(NC(=O)NCCN5CCOCC5)sc4c3)n2n1 | 5 | – | – | 140 | < 2 | – | 23 | 8.7 | -11.3 | 0.7 | – | – | – | – | – | – | –
O=C(NCCN1CCOCC1)Nc1nc2ccc(Sc3nnc4cccnn34)cc2s1 | 29 | – | – | 4800 | 70 (≈ 32 µg/mL) | 1070 | 11 | 34 | -2.3 | – | – | – | – | – | – | – | 12
O=C(CCCN1CCOCC1)Nc1nc2ccc(Sc3nnc4ccc(-c5ccc(F)cc5)nn34)cc2s1 | 6 | – | – | 1170 | – | 96 | – | – | – | – | 2 | 12 | 318 | 4.3 | 93 | – | –
O=C(NCCN1CCOCC1)Nc1nc2ccc(Sc3nnc4ccc(Oc5cccc(F)c5)nn34)cc2s1 | 3 | – | – | 56 | < 2 | – | 16 | 2 | -12.2 | 0.8 | – | – | – | – | – | – | –
CCNc1nc2ccc(Sc3nnc4ccc(-c5ccc(F)cc5)nn34)cc2s1 | 15 | – | – | > 10000 | < 2.5 | – | – | – | – | – | 15 | 42 | > 10000 | > 4.6 | 417 | – | –
O=C(NCCN1CCOCC1)Nc1nc2ccc(Sc3nnc4ccc(OC5CCCCCC5)nn34)cc2s1 | 15 | – | – | 407 | < 2 | – | 36 | 14 | -11.6 | 2 | – | – | – | – | – | – | –
Nc1nc2ccc(Sc3nnc4ccc(-c5ccc(F)cc5)nn34)cc2s1 | 10 | – | – | > 10000 | – | 44 | – | – | – | – | 43 | 81 | 9000 | > 4.6 | 245 | – | –
O=C(Nc1nc2ccc(Sc3nnc4ccc(-c5ccc(F)cc5)nn34)cc2s1)C1CC1 | 3 | – | – | 883 | < 1 | 64 | – | – | – | – | 4 | 7 | 61 | 4.7 | 13 | – | –
COCCNC(=O)Nc1nc2cc(OS(=O)(=O)c3c(F)cccc3F)ccc2[nH]1 | 5 | 6 | – | – | – | – | – | – | – | – | – | – | – | – | – | – | –
O=C(NCCN1CCOCC1)Nc1nc2ccc(Sc3nnc4ccc(NC5CCCCC5)nn34)cc2s1 | 1 | – | – | 139 | < 2 | – | 38 | 2.9 | -9.1 | – | – | – | – | – | – | – | –
CCN(CC)CCNC(=O)Nc1nc2ccc(Sc3nnc4ccc(-c5ccc(F)cc5)nn34)cc2s1 | 3 | – | – | 864 | < 1 | 1000 | – | – | – | – | 10 | 33 | 148 | 4.15 | 71 | – | –
O=C(NCCN1CCOCC1)Nc1nc2ccc(Sc3nnc4ccc(-c5cccc(F)c5)nn34)cc2s1 | 10 | – | – | 140 | 32 (≈ 17.6 µg/mL) | 1170 | 24 | 1.8 | -8.2 | 0.4 | – | – | – | – | – | – | 8.7
O=C(NCCN1CCOCC1)Nc1nc2ccc(Sc3nnc4ccc(NC5CC5)nn34)cc2s1 | 1 | – | – | 274 | < 2 | – | 26 | 0.2 | -3.8 | – | – | – | – | – | – | – | –
